Data as given in ChEMBL document CHEMBL1177856, “Synthesis and cytotoxic activity of fluorinated analogues of Goniothalamus lactones. Impact of fluorine on oxidative processes” (Eur J Med Chem, 2010).

Experiments:
[1] = test system: HT-29; assay: Cytotoxicity against human HT-29 cells after 24 hrs; type: functional, cell-based; conditions: HT-29, 24 h
Outline: (§1)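 Cell growth inhibition assay on human cancer lines KB, MCF-7, HT29, HepG2 and A549. IC50 is defined as the concentration that inhibits cell growth by 50%.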

[2] = test system: HepG2; assay: Cytotoxicity against human HepG2 cells after 24 hrs; type: functional, cell-based; conditions: HepG2, 24 h; outline: as §1
[3] = test system: MCF7; assay: Cytotoxicity against human MCF7 cells after 24 hrs; type: functional, cell-based; conditions: MCF7, 24 h; outline: as §1
[4] = test system: A549; assay: Cytotoxicity against human A549 cells after 24 hrs; type: functional, cell-based; conditions: A549, 24 h; outline: as §1
[5] = test system: KB; assay: Cytotoxicity against human KB cells after 24 hrs; type: functional, cell-based; outline: as §1
[6] = test system: KB; assay: Cytotoxicity against human KB cells after 24 hrs
[7] = test system: MCF7; assay: Cytotoxicity against human MCF7 cells after 24 hrs; conditions: MCF7, 24 h
[8] = test system: HT-29; assay: Cytotoxicity against human HT-29 cells after 24 hrs; conditions: HT-29, 24 h
[9] = test system: A549; assay: Cytotoxicity against human A549 cells after 24 hrs; conditions: A549, 24 h
[10] = test system: HepG2; assay: Cytotoxicity against human HepG2 cells after 24 hrs; conditions: HepG2, 24 h
[11] = Cytotoxicity against human Hep3B cells; type: functional, cell-based, Hep 3B2
[12] = test system: WEHI-164; assay: Cytotoxicity against mouse WEHI164 cells; type: functional, cell-based
[13] = test system: P388; assay: Cytotoxicity against mouse P388 cells; type: functional, cell-based
[14] = test system: MDA-MB-231; assay: Cytotoxicity against human MDA-MB-231 cells; type: functional, cell-based

SMILES | IC50 [1] | IC50 [2] | IC50 [3] | IC50 [4] | IC50 [5] | IC50 [6] | IC50 [7] | IC50 [8] | IC50 [9] | IC50 [10] | IC50 [11] | IC50 [12] | IC50 [13] | IC50 [14]
O=C1C=C[C@H](O)[C@H]([C@H](O)[C@H](OC(=O)/C=C/C(F)(F)F)c2ccccc2)O1 | 4.5 µM | 1.8 µM | 1.6 µM | 3 µM | 1.4 µM | – | – | – | – | – | – | – | – | –
O=C1C=CCC(/C=C/C(F)(F)F)O1 (racemic) | – | – | – | – | – | > 10 µM | > 10 µM | > 10 µM | > 10 µM | > 10 µM | – | – | – | –
O=C1C=CCC(/C=C/c2ccccc2)O1 (racemic) | 10.1 µM | 2.4 µM | 3.5 µM | 9.1 µM | 3 µM | – | – | – | – | – | 5.4 µM | 8.5 µM | 3.8 µM | 5.4 µM
O=C1C=CC[C@H](/C=C/c2ccccc2)O1 [GONIOTHALAMIN] | – | 1.6 µM | 4.5 µM | – | – | – | – | – | – | – | 5.4 µM | 8.5 µM | 3.8 µM | 5.4 µM
O=C1C=C[C@H](O)[C@H]([C@H](O)[C@H](OC(=O)/C=C/c2ccccc2)c2ccccc2)O1 [HOWIINOL A] | 2.6 µM | 1.6 µM | 1.1 µM | 1.5 µM | 0.9 µM | – | – | – | – | – | – | – | – | –
